Data: ChEMBL document CHEMBL1144135, “Synthesis of 11,12-epoxydrim-8,12-en-11-ol, 11,12-diacetoxydrimane, and warburganal from (-)-sclareol” (J Nat Prod, 1999)
Values after ≈ are worked out from the molar mass of the structure shown.

Tests used:
Assay type in all cases: functional, cell-based
P388 = test: Antitumor activity against mouse P388 cells
In short: (§1)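 Cells from four lines (P-388, A-549, HT-29, MEL-28) were tested in parallel with reference standards. Activity was read out as IC50 in […], using a previously published antitumor assay protocol.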

A549 = test: Antitumor activity against human A549 cells; in short: as §1
HT-29 = test: Antitumor activity against human HT-29 cells; in short: as §1
[1] = Antitumor activity against human SK MEL28 cells; conditions: SK-MEL-28; in short: as §1

SMILES: COc1cccc2c1C(=O)c1c(O)c3c(c(O)c1C2=O)C[C@@](O)(C(=O)CO)C[C@@H]3O[C@H]1C[C@H](N)[C@H](O)[C@H](C)O1.Cl [DOXORUBICIN HYDROCHLORIDE]
- IC50 (P388): 0.1 µg/mL
- IC50 (A549): 0.025 µg/mL
- IC50 (HT-29): 0.5 µg/mL
- IC50 [1]: 0.5 µg/mL

SMILES: CC1(C)CCC[C@]2(C)[C@@H]3C(=CO[C@@H]3O)CC[C@@H]12
- IC50 (P388): 0.5 µg/mL (≈ 2.12 µM)
- IC50 (A549): 0.5 µg/mL (≈ 2.12 µM)
- IC50 (HT-29): 1 µg/mL (≈ 4.23 µM)
- IC50 [1]: 1 µg/mL (≈ 4.23 µM)

SMILES: CN(Cc1cnc2nc(N)nc(N)c2n1)c1ccc(C(=O)N[C@@H](CCC(=O)O)C(=O)O)cc1 [METHOTREXATE]
- IC50 (P388): 0.002 µg/mL (≈ 0.0044 µM)
- IC50 (A549): 0.005 µg/mL (≈ 0.011 µM)
- IC50 (HT-29): 0.01 µg/mL (≈ 0.022 µM)
- IC50 [1]: 0.01 µg/mL (≈ 0.022 µM)

SMILES: O=c1[nH]cc(F)c(=O)[nH]1 [FLUOROURACIL]
- IC50 (P388): 0.02 µg/mL (≈ 0.154 µM)
- IC50 (A549): 0.1 µg/mL (≈ 0.769 µM)
- IC50 (HT-29): 0.1 µg/mL (≈ 0.769 µM)
- IC50 [1]: 0.1 µg/mL (≈ 0.769 µM)

SMILES: CC1(C)CCC[C@]2(C)[C@@H](C=O)C(C=O)=CC[C@@H]12 [POLYGODIAL]
- IC50 (P388): 1.2 µg/mL (≈ 5.12 µM)
- IC50 (A549): 2.5 µg/mL (≈ 10.7 µM)
- IC50 (HT-29): 2.5 µg/mL (≈ 10.7 µM)
- IC50 [1]: 2.5 µg/mL (≈ 10.7 µM)
